Measurements as given in ChEMBL document CHEMBL1275490, “Antifungal resistance of Candida glabrata vaginal isolates and development of a quantitative reverse transcription-PCR-based azole susceptibility assay” (2008).

Tests used:
Format in all cases: functional
Nakaseomyces glabratus [1] = test: Antifungal activity against Candida glabrata clinical isolate obtained from cervicovaginal candidiasis patient assessed as susceptible dose-dependent isolates by broth microdilution method
Method in brief: (§1)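 C. glabrata isolates were recovered from cervicovaginal swabs. Species was identified by in-house species-specific real-time PCR and confirmed on chromogenic Candida agar. Susceptibility was tested by CLSI M27-A2 broth microdilution, and isolates were classed as S, S-DD or R from the MIC. Voriconazole categories used proposed breakpoints.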

Nakaseomyces glabratus [2] = test: Antifungal activity against Candida glabrata clinical isolate overexpressing CDR1 gene obtained from cervicovaginal candidiasis patient assessed as resistant isolates by broth microdilution method
Method in brief: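 Cervicovaginal swab isolates were classed by CLSI M27-A2 broth microdilution MIC. For expression, RNA came from mid-log cultures, column-purified and DNase-treated. Duplex qRT-PCR measured CDR1 (also PDH1, PDR1) against ACT1 as control, in triplicate independent amplifications from the same RNA. A ≥3-fold rise in CDR1 expression […].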

Nakaseomyces glabratus [3] = test: Antifungal activity against Candida glabrata clinical isolate obtained from cervicovaginal candidiasis patient assessed as susceptible isolates by broth microdilution method; method in brief: as §1
Nakaseomyces glabratus [4] = test: Antifungal activity against Candida glabrata clinical isolate obtained from vulvovaginal candidiasis patient assessed as resistant isolates by broth microdilution method; method in brief: as §1
Nakaseomyces glabratus [5] = test: Antifungal activity against Candida glabrata clinical isolate obtained from vulvovaginal candidiasis patient assessed as susceptible isolates by broth microdilution method; method in brief: as §1

| SMILES | Activity (Nakaseomyces glabratus [1]) [%] | Activity (Nakaseomyces glabratus [2]) [%] | Activity (Nakaseomyces glabratus [3]) [%] | Activity (Nakaseomyces glabratus [4]) [%] | Activity (Nakaseomyces glabratus [5]) [%] |
| --- | --- | --- | --- | --- | --- |
| C[C@@H](c1ncncc1F)[C@](O)(Cn1cncn1)c1ccc(F)cc1F [VORICONAZOLE] | 13.7 | 24 | 62.3 | – | – |
| Clc1ccc(COC(Cn2ccnc2)c2ccc(Cl)cc2Cl)c(Cl)c1 (stereo not given) [MICONAZOLE] | 0 | – | 100 | – | – |
| OC(Cn1cncn1)(Cn1cncn1)c1ccc(F)cc1F [FLUCONAZOLE] | 42.2 | 26.9 | 30.9 | 51.8 | 15.2 |
